What was measured:
Cannabinoid receptor 1 = Cannabinoid receptor 1 (Homo sapiens, UniProt P21554); test: Displacement of [3H]CP-55,940 from human CB1 receptor expressed in CHO cell membranes after 90 mins by scintillation counting analysis
Cannabinoid receptor 2 [1] = target: T1, Cannabinoid receptor 2 (Homo sapiens, UniProt P34972); test: Displacement of [3H]CP-55,940 from human CB2 receptor expressed in CHO cell membranes after 60 mins by scintillation counting analysis
CHO = test: Selectivity ratio of Ki for human CB1 receptor expressed in CHO cell membranes to Ki for human CB2 receptor expressed in CHO cell membranes; assay type: cell-based
Method in brief: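 CHO membranes with human CB1 or CB2 in 50 mM Tris-HCl, 0.5% BSA, pH 7.4, 5 mM MgCl2, with 1 mM (CB1) or 2.5 mM (CB2) EDTA. Competition against 0.5 nM [3H]CP-55,940 at 30 °C for 90 min (CB1) or 60 min (CB2). GF/C filtration, scintillation counting. Ki from IC50 by Cheng–Prusoff; mean ± SEM, n = 4.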

Cannabinoid receptor 2 [2] = target: T1, Cannabinoid receptor 2; test: Inverse agonist activity at human CB2 receptor transfected in CHO cells assessed as increase in forksolin stimulated cAMP production at 10 uM by scintillation counting analysis relative to control; assay type: functional, cell-based
Cannabinoid receptor 2 [3] = target: T1, Cannabinoid receptor 2; test: Inverse agonist activity at human CB2 receptor transfected in CHO cells assessed as increase in forksolin stimulated cAMP production at 1 uM by scintillation counting analysis relative to control; assay type: functional, cell-based
Cannabinoid receptor 2 [4] = target: T1, Cannabinoid receptor 2; test: Inverse agonist activity at human CB2 receptor transfected in CHO cells assessed as increase in forksolin stimulated cAMP production by scintillation counting analysis; assay type: functional, cell-based
Method in brief: (§1)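 Human CB2-transfected CHO cells detached with trypsin, 1 × 10^6 cells/assay, with forskolin and compound over a concentration curve. cAMP measured by [3H]-cAMP competition: 150 min at 4 °C, charcoal, centrifugation, supernatant counted. Expressed as % increase of forskolin-stimulated cAMP and fitted for EC50; three independent experiments in duplicate.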

Cannabinoid receptor 2 [5] = target: T1, Cannabinoid receptor 2; test: Antagonist activity at human CB2 receptor transfected in CHO cells assessed as inhibition of WIN 55,212-2 mediated suppression of forksolin induced cAMP production by scintillation counting analysis; assay type: functional, cell-based
Method in brief: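 Human CB2-transfected CHO cells, 1 × 10^6 cells/assay, forskolin-stimulated, with WIN 55,212-2 (20 nM) plus compound over a concentration range. cAMP read by [3H]-cAMP competition: 150 min at 4 °C, charcoal separation, scintillation counting. IC50 derived from reversal of the WIN 55,212-2 inhibition; mean ± SEM of three experiments in duplicate.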

Cannabinoid receptor 2 [6] = target: T1, Cannabinoid receptor 2; test: Partial agonist activity at human CB2 receptor transfected in CHO cells assessed as forksolin stimulated cAMP production by scintillation counting analysis relative to control; assay type: functional, cell-based; method in brief: as §1

T1 sequence (P34972 whole entry): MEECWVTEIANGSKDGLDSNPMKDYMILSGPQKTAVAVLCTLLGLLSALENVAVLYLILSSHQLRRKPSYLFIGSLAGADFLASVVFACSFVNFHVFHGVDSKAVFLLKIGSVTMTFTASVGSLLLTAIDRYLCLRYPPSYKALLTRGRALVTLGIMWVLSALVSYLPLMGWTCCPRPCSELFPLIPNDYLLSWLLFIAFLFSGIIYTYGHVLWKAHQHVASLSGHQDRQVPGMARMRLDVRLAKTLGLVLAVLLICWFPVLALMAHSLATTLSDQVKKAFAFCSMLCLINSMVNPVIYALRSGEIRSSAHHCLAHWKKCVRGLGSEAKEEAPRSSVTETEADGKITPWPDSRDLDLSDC
Cannabinoid receptor 1, sequence (P21554 whole entry): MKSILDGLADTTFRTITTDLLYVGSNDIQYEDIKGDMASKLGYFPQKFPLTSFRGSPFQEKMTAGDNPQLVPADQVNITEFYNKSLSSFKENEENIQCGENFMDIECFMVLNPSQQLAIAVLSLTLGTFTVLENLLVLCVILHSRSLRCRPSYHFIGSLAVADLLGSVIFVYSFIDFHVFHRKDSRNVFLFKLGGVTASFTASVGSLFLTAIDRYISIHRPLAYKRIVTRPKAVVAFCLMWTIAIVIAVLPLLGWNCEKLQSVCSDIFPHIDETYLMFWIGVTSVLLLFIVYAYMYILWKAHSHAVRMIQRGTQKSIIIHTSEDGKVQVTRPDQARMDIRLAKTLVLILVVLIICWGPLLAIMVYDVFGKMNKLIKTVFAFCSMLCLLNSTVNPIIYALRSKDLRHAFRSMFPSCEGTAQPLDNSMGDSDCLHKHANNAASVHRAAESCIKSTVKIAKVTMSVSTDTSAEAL

Structure (SMILES)	Ki (Cannabinoid receptor 1)	Ki (Cannabinoid receptor 2 [1])	Ratio Ki (CHO)	Emax (Cannabinoid receptor 2 [2])	Emax (Cannabinoid receptor 2 [3])	EC50 (Cannabinoid receptor 2 [4])	IC50 (Cannabinoid receptor 2 [5])	Emax (Cannabinoid receptor 2 [6])
CCCCCn1cc(C(=O)NC23CC4CC(CC(C4)C2)C3)c(=O)n2nc(C)nc12	471 nM	383 nM	1	132%	53%	2080 nM	865 nM	–
CCCCCn1cc(C(=O)NC23CC4CC(CC(C4)C2)C3)c(=O)n2nc(-c3ccc(Cl)cc3)nc12	5220 nM	11.3 nM	462	223%	–	637 nM	24.6 nM	–
C=CCN(CC=C)c1nc2n(CCCCC)cc(C(=O)NC34CC5CC(CC(C5)C3)C4)c(=O)n2n1	> 10000 nM	158 nM	> 63	–	–	–	–	–
CCCCCn1cc(C(=O)NC23CC4CC(CC(C4)C2)C3)c(=O)n2nc(N3CCOCC3)nc12	> 10000 nM	53 nM	140	132%	53%	670 nM	162 nM	–
CCCCCn1cc(C(=O)NC23CC4CC(CC(C4)C2)C3)c(=O)n2nc(-c3cccnc3)nc12	> 10000 nM	228 nM	> 44	–	–	–	–	–
CCCCCn1cc(C(=O)NC23CC4CC(CC(C4)C2)C3)c(=O)n2nc(-c3ccc(OC)cc3)nc12	3720 nM	47 nM	79	132%	53%	858 nM	128 nM	–
CCCCCn1cc(C(=O)NC2CCCCC2)c(=O)n2nc(N(C)Cc3ccccc3)nc12	> 10000 nM	1330 nM	> 7	–	–	–	–	–
CCCCCn1cc(C(=O)NC2CCCCC2)c(=O)n2nc(-c3ccc(C)cc3)nc12	> 10000 nM	31 nM	> 323	132%	53%	464 nM	79 nM	–
CCCCCn1cc(C(=O)NC23CC4CC(CC(C4)C2)C3)c(=O)n2nc(N(C)Cc3ccccc3)nc12	> 10000 nM	21 nM	> 476	132%	53%	453 nM	29 nM	–
CCCCCn1cc(C(=O)NC23CC4CC(CC(C4)C2)C3)c(=O)n2nc(-c3ccccc3)nc12	–	–	146	132%	53%	161 nM	8.6 nM	–
CCCCCn1cc(C(=O)NC23CC4CC(C)(CC(C)(C4)C2)C3)c(=O)n2nc(-c3ccccc3)nc12	653 nM	8.4 nM	77	243%	–	489 nM	18.4 nM	–
CCCCCn1cc(C(=O)NC2CCCCC2)c(=O)n2nc(-c3ccc(Cl)cc3)nc12	4720 nM	117 nM	40	–	–	–	–	–
CCCCCn1cc(C(=O)NC2CCCCC2)c(=O)n2nc(-c3ccc(OC)cc3)nc12	5850 nM	96 nM	61	–	–	–	–	–
CCCCCn1cc(C(=O)NC23CC4CC(C)(CC(C)(C4)C2)C3)c(=O)n2ncnc12	622 nM	25 nM	25	132%	53%	88 nM	–	60%
CCCCCn1cc(C(=O)NC23CC4CC(CC(C4)C2)C3)c(=O)n2nc(SC)nc12	> 10000 nM	47 nM	> 213	132%	53%	494 nM	139 nM	–
CCCCCn1cc(C(=O)NC23CC4CC(CC(C4)C2)C3)c(=O)n2nc(-c3ccco3)nc12	1170 nM	45 nM	26	132%	53%	771 nM	124 nM	–
CCCCCn1cc(C(=O)NC23CC4CC(CC(C4)C2)C3)c(=O)n2nc(-c3ccc(C)cc3)nc12	1520 nM	6.8 nM	223	256%	–	652 nM	12.6 nM	–
CCCCCn1cc(C(=O)NC2CCCCCC2)c(=O)n2nc(N3CCOCC3)nc12	> 10000 nM	566 nM	> 18	–	–	–	–	–
CCCCCn1cc(C(=O)NC2CCCCC2)c(=O)n2nc(C)nc12	488 nM	674 nM	1	–	–	–	–	–
CCCCCn1cc(C(=O)NC23CC4CC(CC(C4)C2)C3)c(=O)n2ncnc12	–	–	36	132%	53%	–	–	57%
CCCCCn1cc(C(=O)NC2CCCCC2)c(=O)n2nc(N3CCN(C)CC3)nc12	> 10000 nM	> 10000 nM	> 188	–	–	–	–	–
CCCCCn1cc(C(=O)NC2CCCCC2)c(=O)n2nc(SC)nc12	> 10000 nM	716 nM	> 14	–	–	–	–	–
CCCCCn1cc(C(=O)NC2CCCCC2)c(=O)n2nc(-c3ccccc3)nc12	3210 nM	43 nM	75	132%	53%	756 nM	111 nM	–
CCCCCn1cc(C(=O)NC2CCCCC2)c(=O)n2nc(N3CCOCC3)nc12	> 10000 nM	> 10000 nM	–	–	–	–	–	–
CCCCCn1cc(C(=O)NC2CCCCCC2)c(=O)n2nc(-c3ccccc3)nc12	2480 nM	48 nM	52	132%	53%	849 nM	142 nM	–
Cc1c(C(=O)c2cccc3ccccc23)c2cccc3c2n1[C@H](CN1CCOCC1)CO3	–	–	–	132%	53%	–	–	–
CCCCCn1cc(C(=O)NC2CCCCCC2)c(=O)n2nc(-c3ccc(C)cc3)nc12	6350 nM	22 nM	289	132%	53%	393 nM	64 nM	–
C=CCN(CC=C)c1nc2n(CCCCC)cc(C(=O)NC3CCCCC3)c(=O)n2n1	> 10000 nM	1350 nM	> 7	–	–	–	–	–
CCCCCn1cc(C(=O)NC2CCCCCC2)c(=O)n2ncnc12	717 nM	514 nM	1	–	–	–	–	–
CCCCCn1cc(C(=O)NC2CCCCCC2)c(=O)n2nc(N3CCN(C)CC3)nc12	> 10000 nM	982 nM	> 10	–	–	–	–	–

From ChEMBL document CHEMBL3774386, “Synthesis and structure activity relationship investigation of triazolo[1,5-a]pyrimidines as CB2 cannabinoid receptor inverse agonists” (Eur J Med Chem, 2016)
